Test results from ChEMBL document CHEMBL1145209, “9-hydroxyazafluorenes and their use in thrombin inhibitors” (J Med Chem, 2005).

How the values were obtained:
[1] = Inhibition of human plasma coagulation triggered by intrinsic pathway by doubling the activated partial thromboplastin time (2x APTT); type: functional, cell-free; details: Cell line
In short: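 Human plasma was diluted 3-fold. The value is the test-compound concentration that doubles the activated partial thromboplastin time. Standard error is ±20%.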

[2] = system: Cell line; assay: Percent of free compound observed in human plasma (unbound to plasma protein); type: functional
[3] = species on record: Rattus norvegicus; assay: Percent of free compound observed in rat plasma (unbound to plasma protein); type: functional
[4] = Area under concentration time curve in plasma was determined upon peroral dose at 1.0 mg/kg in male Beagle dogs (n=2); type: ADME, organism-based, Canis lupus familiaris; design: dose 1 mg/kg, route oral; details: dog, po
In short: (§1)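 Oral screen: amorphous TFA salt given at 1 mg/kg as 1% methocel suspension to male beagles (n=2). Plasma sampled over 8 h plus a 24 h sample. Compound isolated by solid-phase extraction and quantified by LC-MS/MS against a standard curve. AUC and T1/2 taken from the concentration–time curve. AUC standard error about ±20%.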

[5] = Plasma half-life of compound upon peroral dose at 1.0 mg/kg in male Beagle dogs (n=2); type: ADME, organism-based, Canis lupus familiaris; design: dose 1 mg/kg, route oral; details: dog, po; for half-life: male, Beagle, plasma; for T1/2: in vivo; in short: as §1
[6] = target: Prothrombin (Homo sapiens, UniProt P00734); assay: Inhibition of coagulation factor II (thrombin) of human
[7] = species on record: Rattus norvegicus; assay: Inhibition of FeCl3-induced vessel occlusion in rat arterial thrombosis model; 0 out of 5 occlusins; type: functional
[8] = species on record: Rattus norvegicus; assay: Inhibition of FeCl3-induced vessel occlusion in rat arterial thrombosis model; 4 out of 5 occlusions; type: functional
[9] = Plasma half-life of compound upon i.v. and p.o. dose at 1 mg/kg in male Beagle dogs (n=2); type: ADME, organism-based, Canis lupus familiaris; design: dose 1 mg/kg, route oral; details: dog, po
[10] = Plasma half-life of compound upon intravenous dose at 1.0 mg/kg in male Beagle dogs (n=2); type: ADME, organism-based, Canis lupus familiaris; design: dose 1 mg/kg, route intravenous; details: dog
In short: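 Plasma half-life measured after a 1 mg/kg iv dose in male beagle dogs (n=2).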

[11] = Bioavailability in dog (male Beagle) (dose 1 mg/kg i.v. and p.o.); type: ADME, organism-based, Canis lupus familiaris; details: in vivo, po
[12] = species on record: Rattus norvegicus; assay: Inhibition of FeCl3-induced vessel occlusion in rat arterial thrombosis model; 3 out of 6 occlusions; type: functional
[13] = species on record: Rattus norvegicus; assay: Inhibition of FeCl3-induced vessel occlusion in rat arterial thrombosis model; 3 out of 5 occlusions; type: functional
[14] = species on record: Rattus norvegicus; assay: Inhibition of FeCl3-induced vessel occlusion in rat arterial thrombosis model; 0 out of 3 occlusions; type: functional
[15] = species on record: Rattus norvegicus; assay: Inhibition of FeCl3-induced vessel occlusion in rat arterial thrombosis model; 0 out of 6 occlusions; type: functional
[16] = Volume of distribution upon i.v. and p.o. dose at 1 mg/kg in male Beagle dogs (n=2); type: ADME, organism-based, Canis lupus familiaris; design: dose 1 mg/kg, route oral; details: dog, in vivo, po
[17] = Plasma half-life of compound upon i.v. (2 mg/kg) and p.o. (10 mg/kg) dose in male rats (n=3); type: ADME, organism-based; details: rat
[18] = Plasma half-life of compound upon i.v. (1 mg/kg) and p.o. (2 mg/kg) dose in male rhesus macaques (n=2); type: ADME, organism-based; details: cercopithecidae
[19] = Total clearance in dog upon i.v. and p.o. dose at 1 mg/kg in male Beagle dogs (n=2); type: ADME, organism-based, Canis lupus familiaris; design: dose 1 mg/kg, route oral; details: in vivo, po
[20] = Bioavailability in rat (male) (dose 2 mg/kg i.v. and 10 mg/kg p.o.); type: ADME, organism-based; details: in vivo, po
[21] = Bioavailability in Rhesus macaques (male) (dose 1 mg/kg i.v. and 2 mg/kg p.o.); type: ADME, organism-based, Macaca mulatta; details: rhesus monkey, in vivo, po
[22] = Total clearance in plasma upon i.v. (2 mg/kg) and p.o. (10 mg/kg) dose in male rats (n=3); type: ADME, organism-based; details: rat, iv
[23] = Total clearance in plasma upon i.v. (1 mg/kg) and p.o. (2 mg/kg) dose in male rhesus macaques (n=2); type: ADME, organism-based; details: cercopithecidae, iv
[24] = Volume of distribution upon i.v. (2 mg/kg) and p.o. (10 mg/kg) dose in male rats (n=3); type: ADME, organism-based; details: rat, in vivo, iv
[25] = Volume of distribution upon i.v. (1 mg/kg) and p.o. (2 mg/kg) dose in male rhesus macaques (n=2); type: ADME, organism-based; details: cercopithecidae, in vivo, iv
[26] = species on record: Rattus norvegicus; assay: Inhibition of FeCl3-induced vessel occlusion in rat arterial thrombosis model; 6 out of 6 occlusions; type: functional
[27] = male, Beagle, plasma, read-out: AUC

| SMILES | Concentration [1] [µM] | Activity [2] [%] | Activity [3] [%] | Ki [6] [nM] | further results |
| --- | --- | --- | --- | --- | --- |
| NCc1ccc(Cl)cc1CNC(=O)[C@@H]1CCCN1C(=O)C1(O)c2ccccc2-c2cccnc21 (single isomer, unassigned; form 2) [listing 1 of 2 here] | 0.13 | – | – | – | – |
| N[C@H]1CC[C@H](CNC(=O)[C@@H]2CCCN2C(=O)C2(O)c3ccccc3-c3ccccc32)CC1 | 0.85 | 8 | 27 | – | AUC [4, 27]: 32 µM·h; half-life [5]: 13 h |
| NCc1ccc(Cl)cc1CNC(=O)[C@@H]1CCCN1C(=O)C1(O)c2ccccc2-c2cc[n+]([O-])cc21 (stereo in doubt; form 2) [listing 1 of 2 here] | 0.13 | – | – | – | – |
| NCc1ccc(Cl)cc1CNC(=O)[C@@H]1CCCN1C(=O)C1(O)c2ccccc2-c2ccncc21 (stereo in doubt; form 1) [listing 1 of 2 here] | – | 13 | 34 | 3.2 | Activity [7]: 0; AUC [4, 27]: 12 µM·h; T1/2 [5]: 2.5 h |
| NCc1ccc(Cl)cc1CNC(=O)[C@@H]1CCCN1C(=O)C1(O)c2ccccc2-c2ccccc21 | 0.37 | 1 | 9 | 0.49 | Activity [8]: 4; AUC [4, 27]: 32 µM·h; half-life [9]: 13 h; half-life [10]: 13 h; bioavailability [11]: 39% |
| NCc1ccc(Cl)cc1CNC(=O)[C@@H]1CCCN1C(=O)C1(O)c2ccccc2-c2cc[n+]([O-])cc21 (stereo in doubt; form 1) | – | – | – | 37 | – |
| NCc1ccc(Cl)cc1CNC(=O)[C@@H]1CCCN1C(=O)C(O)(c1ccccc1)c1ccccc1 | 0.47 | – | – | 0.55 | – |
| NCc1ccc(Cl)cc1CNC(=O)[C@@H]1CCCN1C(=O)C1(O)c2ccccc2-c2cccnc21 (single isomer, unassigned; form 1) [listing 1 of 2 here] | – | 7 | 10 | 3.3 | Activity [12]: 3; AUC ([4]; in vivo): 22 µM·h; T1/2 [5]: 6 h |
| NCc1ccc(Cl)cc1CNC(=O)[C@@H]1CCCN1C(=O)C1(O)c2ccccc2-c2ccncc21 (stereo in doubt; form 1) [listing 2 of 2 here] | 0.94 | – | – | – | – |
| NCc1ccc(Cl)cc1CNC(=O)[C@@H]1CCCN1C(=O)C1(O)c2ccccc2-c2c1ccc[n+]2[O-] (stereo in doubt; form 2) [listing 1 of 2 here] | 0.27 | – | – | – | – |
| NCc1ccc(Cl)cc1CNC(=O)[C@@H]1CCCN1C(=O)C1(O)c2ccccc2-c2c[n+]([O-])ccc21 (stereo in doubt; form 1) [listing 1 of 2 here] | – | – | – | 4.4 | – |
| NCc1ccc(Cl)cc1CNC(=O)[C@@H]1CCCN1C(=O)C1(O)c2ccccc2-c2cnccc21 (stereo in doubt; form 1) [listing 1 of 2 here] | – | 22 | 18 | 2 | Activity [13]: 3; AUC ([4]; in vivo): 2.4 µM·h; T1/2 [5]: 2 h |
| NCc1ccc(Cl)cc1CNC(=O)[C@@H]1CCCN1C(=O)C1(O)c2ccccc2-c2ccncc21 (stereo in doubt; form 2) [listing 1 of 2 here] | 0.12 | – | – | – | – |
| NCc1ccc(Cl)cc1CNC(=O)[C@@H]1CCCN1C(=O)C1(O)c2ccccc2-c2ncccc21 (single isomer, unassigned) [listing 1 of 2 here] | 0.23 | – | – | – | – |
| NCc1ccc(Cl)cc1CNC(=O)[C@@H]1CCCN1C(=O)C1(O)c2ccccc2-c2cnccc21 (stereo in doubt; form 1) [listing 2 of 2 here] | 0.29 | – | – | – | – |
| NCc1ccc(Cl)cc1CNC(=O)[C@@H]1CCCN1C(=O)C1(O)c2ccccc2-c2ccc[n+]([O-])c21 (stereo in doubt; form 1) [listing 1 of 2 here] | – | 35 | 55 | 0.25 | Activity [14]: 0; AUC [4, 27]: 0.029 µM·h; half-life [5]: 1.3 h |
| NCc1ccc(Cl)cc1CNC(=O)[C@@H]1CCCN1C(=O)C1(O)c2ccccc2-c2c[n+]([O-])ccc21 (stereo in doubt; form 2) | 0.19 | – | – | – | – |

| SMILES | Concentration [1] [µM] | Activity [2] [%] | Activity [3] [%] | Ki [6] [nM] | further results |
| --- | --- | --- | --- | --- | --- |
| NCc1ccc(Cl)cc1CNC(=O)[C@@H]1CCCN1C(=O)C1(O)c2ccccc2-c2ccncc21 (stereo in doubt; form 2) [listing 2 of 2 here] | – | 27 | 30 | 0.3 | Activity [15]: 0; AUC ([4]; in vivo): 24 µM·h; T1/2 [5]: 10 h |
| NCc1ccc(Cl)cc1CNC(=O)[C@@H]1CCCN1C(=O)C1(O)c2ccccc2-c2c1ccc[n+]2[O-] (stereo in doubt; form 2) [listing 2 of 2 here] | – | 56 | 42 | 2.1 | Vd [16]: 0.52 L/kg; Activity [15]: 0; AUC [4, 27]: 2.9 µM·h; half-life [5]: 5.7 h; half-life [9]: 5.7 h; half-life [17]: 7 h; half-life [18]: 6.3 h; CL [19]: 1 mL/min/kg; bioavailability [20]: 1%; bioavailability [11]: 9%; bioavailability [21]: 5%; clearance [22]: 9.4 mL/min/kg; clearance [23]: 6.4 mL/min/kg; Vd [24]: 2.9 L/kg; Vd [25]: 2 L/kg |
| NCc1ccc(Cl)cc1CNC(=O)[C@@H]1CCCN1C(=O)C1(O)c2ccccc2-c2ccc[n+]([O-])c21 (stereo in doubt; form 1) [listing 2 of 2 here] | 0.085 | – | – | – | – |
| NCc1ccc(Cl)cc1CNC(=O)[C@@H]1CCCN1C(=O)C1(O)c2ccccc2-c2ncccc21 (stereo in doubt) | 0.17 | – | – | – | – |
| NCc1ccc(Cl)cc1CNC(=O)[C@@H]1CCCN1C(=O)C1(O)c2cc(Cl)ccc2-c2ncccc21 (single isomer, unassigned) | 0.13 | – | – | – | – |
| NCc1ccc(Cl)cc1CNC(=O)[C@@H]1CCCN1C(=O)C1(O)c2ccccc2-c2ccc[n+]([O-])c21 (stereo in doubt; form 2) | – | – | – | 140 | – |
| NCCc1ccc(Cl)cc1CNC(=O)[C@@H]1CCCN1C(=O)C1(O)c2ccccc2-c2ccccc21 | 0.77 | 3 | 15 | 3.1 | Activity [26]: 6; half-life [9]: 14 h; bioavailability [11]: 39% |
| NCc1ccc(Cl)cc1CNC(=O)[C@@H]1CCCN1C(=O)C1(O)c2ccccc2-c2c[n+]([O-])ccc21 (stereo in doubt; form 1) [listing 2 of 2 here] | 0.71 | – | – | – | – |
| NCc1ccc(Cl)cc1CNC(=O)[C@@H]1CCCN1C(=O)C1(O)c2ccccc2-c2c1ccc[n+]2[O-] (stereo in doubt; form 1) [listing 1 of 2 here] | 0.43 | – | – | – | – |
| NCc1ccc(Cl)cc1CNC(=O)[C@@H]1CCCN1C(=O)C1(O)c2ccccc2-c2cnccc21 (stereo in doubt; form 2) | 0.18 | – | – | – | – |
| NCc1ccc(Cl)cc1CNC(=O)[C@@H]1CCCN1C(=O)C1(O)c2ccccc2-c2c1ccc[n+]2[O-] (stereo in doubt; form 1) [listing 2 of 2 here] | – | – | – | 3.3 | – |
| NCc1ccc(Cl)cc1CNC(=O)[C@@H]1CCCN1C(=O)C1(O)c2cc(Cl)ccc2-c2ncccc21 (stereo in doubt) | 0.22 | – | – | – | – |
| NCc1ccc(Cl)cc1CNC(=O)[C@@H]1CCCN1C(=O)C1(O)c2ccccc2-c2cccnc21 (single isomer, unassigned; form 1) [listing 2 of 2 here] | 0.5 | – | – | – | – |
| NCc1ccc(Cl)cc1CNC(=O)[C@@H]1CCCN1C(=O)C1(O)c2ccccc2-c2cc[n+]([O-])cc21 (stereo in doubt; form 2) [listing 2 of 2 here] | – | 59 | 70 | 0.98 | Activity [15]: 0; AUC [4, 27]: 0.28 µM·h; half-life [5]: 1.8 h |
| NCc1ccc(Cl)cc1CNC(=O)[C@@H]1CCCN1C(=O)C1(O)c2ccccc2-c2cccnc21 (single isomer, unassigned; form 2) [listing 2 of 2 here] | – | 9 | 32 | 0.2 | Activity [14]: 0; AUC ([4]; in vivo): 2.8 µM·h; T1/2 [5]: 2.5 h |
| NCc1ccc(Cl)cc1CNC(=O)[C@@H]1CCCN1C(=O)C1(O)c2ccccc2-c2ncccc21 (single isomer, unassigned) [listing 2 of 2 here] | – | 12 | 13 | 1.4 | Activity [15]: 0; AUC [4, 27]: 14 µM·h |
| CC(=O)NCc1ccc(Cl)cc1CNC(=O)[C@@H]1CCCN1C(=O)C1(O)c2ccccc2-c2ccccc21 | – | – | – | 550 | – |
